ChEMBL document CHEMBL1147752, “Pyrazoloheteroaryls: novel p38alpha MAP kinase inhibiting scaffolds with oral activity” (Bioorg Med Chem Lett, 2006)

Key:
[1] = molecular target: Mitogen-activated protein kinase 14 (Mus musculus, UniProt P47811); experiment: Inhibitory activity against murine p38-alpha MAPK
In short: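 Kinase assay with phosphorylated His-tagged p38α MAP kinase of murine origin (10 ng/well). Substrate was immobilised GST-ATF-2, with 120 µM cold ATP present. Result expressed as IC50 (nM).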

Mus musculus = experiment: Inhibition of LPS-induced TNFalpha release in mouse at 20 mg/kg, po; assay type: functional; details: OF1
In short: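 Female OF1 mice, eight weeks old, given compound orally by gavage as a DMSO/cornoil solution at 20 mg/kg. One hour after dosing, LPS (20 mg/kg) injected iv to stimulate TNF-α release into plasma. Blood collected one hour later; plasma TNF-α measured by mouse-specific ELISA; reported as % inhibition.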

[2] = Cmax in rat administered at 1 mg/kg, po; assay type: ADME, organism-based; parameters: dose 1 mg/kg, route oral; details: in vivo
[3] = Oral bioavailability in rat; assay type: ADME, organism-based; details: in vivo
[4] = molecular target: Mitogen-activated protein kinase 9 (Homo sapiens, UniProt P45984); experiment: Inhibitory activity against JNK2
Chain of Mitogen-activated protein kinase 9 (P45984 whole entry): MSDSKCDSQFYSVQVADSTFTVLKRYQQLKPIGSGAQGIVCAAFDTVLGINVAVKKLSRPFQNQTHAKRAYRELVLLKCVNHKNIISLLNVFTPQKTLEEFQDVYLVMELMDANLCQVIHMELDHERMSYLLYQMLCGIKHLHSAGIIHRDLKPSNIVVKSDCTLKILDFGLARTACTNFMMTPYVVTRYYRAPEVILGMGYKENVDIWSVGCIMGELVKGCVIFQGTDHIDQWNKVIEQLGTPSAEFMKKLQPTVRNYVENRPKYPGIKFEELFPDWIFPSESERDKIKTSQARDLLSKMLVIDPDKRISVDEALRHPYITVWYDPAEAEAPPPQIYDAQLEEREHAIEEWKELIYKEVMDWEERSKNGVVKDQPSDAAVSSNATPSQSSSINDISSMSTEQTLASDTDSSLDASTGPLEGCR

[5] = molecular target: Insulin-like growth factor 1 receptor (Homo sapiens) (UniProt P08069); experiment: Inhibition of IGF1R at 10 uM
Chain of Insulin-like growth factor 1 receptor (Homo sapiens) (P08069 31-736 limits assumed): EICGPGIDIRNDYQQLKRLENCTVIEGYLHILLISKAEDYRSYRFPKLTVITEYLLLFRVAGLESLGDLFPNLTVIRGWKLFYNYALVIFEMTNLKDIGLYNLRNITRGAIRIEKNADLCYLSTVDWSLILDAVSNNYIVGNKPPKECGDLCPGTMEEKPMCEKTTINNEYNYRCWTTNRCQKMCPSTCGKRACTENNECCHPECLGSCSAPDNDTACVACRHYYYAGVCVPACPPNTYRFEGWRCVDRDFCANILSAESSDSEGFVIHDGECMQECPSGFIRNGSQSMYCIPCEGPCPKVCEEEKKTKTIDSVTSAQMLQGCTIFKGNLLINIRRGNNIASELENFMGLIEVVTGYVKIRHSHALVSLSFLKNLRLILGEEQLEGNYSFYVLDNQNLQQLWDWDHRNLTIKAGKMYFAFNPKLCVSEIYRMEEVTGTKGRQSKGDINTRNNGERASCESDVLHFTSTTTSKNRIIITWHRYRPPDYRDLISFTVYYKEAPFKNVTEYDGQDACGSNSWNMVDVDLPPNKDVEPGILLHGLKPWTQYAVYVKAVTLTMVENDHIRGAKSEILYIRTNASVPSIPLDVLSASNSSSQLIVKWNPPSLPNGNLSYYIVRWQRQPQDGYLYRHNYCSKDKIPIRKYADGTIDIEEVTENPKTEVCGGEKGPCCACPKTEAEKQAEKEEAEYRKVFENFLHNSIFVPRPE
Chain of Insulin-like growth factor 1 receptor (Homo sapiens) (P08069 741-1367 limits assumed): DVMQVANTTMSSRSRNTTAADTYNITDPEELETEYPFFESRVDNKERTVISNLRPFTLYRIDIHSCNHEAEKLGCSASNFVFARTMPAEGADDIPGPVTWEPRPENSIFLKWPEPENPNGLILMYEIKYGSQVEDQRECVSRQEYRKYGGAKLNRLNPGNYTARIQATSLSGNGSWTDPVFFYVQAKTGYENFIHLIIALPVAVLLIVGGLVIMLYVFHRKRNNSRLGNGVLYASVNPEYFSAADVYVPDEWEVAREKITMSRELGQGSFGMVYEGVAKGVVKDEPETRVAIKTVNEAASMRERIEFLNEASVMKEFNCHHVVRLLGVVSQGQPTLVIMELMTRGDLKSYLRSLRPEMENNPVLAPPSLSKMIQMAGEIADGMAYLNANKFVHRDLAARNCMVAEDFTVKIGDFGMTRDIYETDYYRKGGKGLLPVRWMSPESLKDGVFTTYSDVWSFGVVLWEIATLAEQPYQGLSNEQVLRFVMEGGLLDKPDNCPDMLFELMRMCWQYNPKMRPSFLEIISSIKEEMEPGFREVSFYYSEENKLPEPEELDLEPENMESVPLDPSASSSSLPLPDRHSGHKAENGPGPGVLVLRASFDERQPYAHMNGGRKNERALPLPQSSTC

[6] = molecular target: Cyclin-dependent kinase 1 (Homo sapiens) (UniProt P06493); experiment: Inhibition of CDK1 at 10 uM
Chain of Cyclin-dependent kinase 1 (Homo sapiens) (P06493 whole entry, looked up): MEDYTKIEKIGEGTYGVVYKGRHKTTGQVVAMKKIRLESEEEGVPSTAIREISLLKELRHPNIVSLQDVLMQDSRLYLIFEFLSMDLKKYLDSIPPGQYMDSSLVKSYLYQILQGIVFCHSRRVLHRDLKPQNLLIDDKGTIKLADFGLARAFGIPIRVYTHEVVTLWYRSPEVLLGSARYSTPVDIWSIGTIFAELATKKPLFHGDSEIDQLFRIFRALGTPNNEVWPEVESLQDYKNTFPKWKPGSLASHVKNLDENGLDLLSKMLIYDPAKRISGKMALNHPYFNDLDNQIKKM

[7] = AUC in rat; assay type: ADME, organism-based; details: plasma
Rattus norvegicus [8] = experiment: Inhibition of adjuvant-induced arthritis in rat at 25 mg/kg, po; assay type: functional; details: Wistar
In short: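 Female Wistar rats immunized with Mycobacterium tuberculosis on day 0. Compound dosed orally at 25 mg/kg twice daily from day 14 to day 20. Joint swelling measured on day 20; paw swelling inhibition expressed as %.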

Rattus norvegicus [9] = experiment: Inhibition of collagen-induced arthritis in rat at 10 mg/kg, po; assay type: functional
In short: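 Collagen-induced arthritis in rats. Compounds given orally once daily (q.d.) for 10 days; swelling inhibition recorded.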

[10] = Half life in rat; assay type: ADME, organism-based; details: in vivo
[11] = molecular target: T1, Epidermal growth factor receptor (Homo sapiens, UniProt P00533); experiment: Inhibitory activity against HER1
T1 sequence (P00533 whole entry): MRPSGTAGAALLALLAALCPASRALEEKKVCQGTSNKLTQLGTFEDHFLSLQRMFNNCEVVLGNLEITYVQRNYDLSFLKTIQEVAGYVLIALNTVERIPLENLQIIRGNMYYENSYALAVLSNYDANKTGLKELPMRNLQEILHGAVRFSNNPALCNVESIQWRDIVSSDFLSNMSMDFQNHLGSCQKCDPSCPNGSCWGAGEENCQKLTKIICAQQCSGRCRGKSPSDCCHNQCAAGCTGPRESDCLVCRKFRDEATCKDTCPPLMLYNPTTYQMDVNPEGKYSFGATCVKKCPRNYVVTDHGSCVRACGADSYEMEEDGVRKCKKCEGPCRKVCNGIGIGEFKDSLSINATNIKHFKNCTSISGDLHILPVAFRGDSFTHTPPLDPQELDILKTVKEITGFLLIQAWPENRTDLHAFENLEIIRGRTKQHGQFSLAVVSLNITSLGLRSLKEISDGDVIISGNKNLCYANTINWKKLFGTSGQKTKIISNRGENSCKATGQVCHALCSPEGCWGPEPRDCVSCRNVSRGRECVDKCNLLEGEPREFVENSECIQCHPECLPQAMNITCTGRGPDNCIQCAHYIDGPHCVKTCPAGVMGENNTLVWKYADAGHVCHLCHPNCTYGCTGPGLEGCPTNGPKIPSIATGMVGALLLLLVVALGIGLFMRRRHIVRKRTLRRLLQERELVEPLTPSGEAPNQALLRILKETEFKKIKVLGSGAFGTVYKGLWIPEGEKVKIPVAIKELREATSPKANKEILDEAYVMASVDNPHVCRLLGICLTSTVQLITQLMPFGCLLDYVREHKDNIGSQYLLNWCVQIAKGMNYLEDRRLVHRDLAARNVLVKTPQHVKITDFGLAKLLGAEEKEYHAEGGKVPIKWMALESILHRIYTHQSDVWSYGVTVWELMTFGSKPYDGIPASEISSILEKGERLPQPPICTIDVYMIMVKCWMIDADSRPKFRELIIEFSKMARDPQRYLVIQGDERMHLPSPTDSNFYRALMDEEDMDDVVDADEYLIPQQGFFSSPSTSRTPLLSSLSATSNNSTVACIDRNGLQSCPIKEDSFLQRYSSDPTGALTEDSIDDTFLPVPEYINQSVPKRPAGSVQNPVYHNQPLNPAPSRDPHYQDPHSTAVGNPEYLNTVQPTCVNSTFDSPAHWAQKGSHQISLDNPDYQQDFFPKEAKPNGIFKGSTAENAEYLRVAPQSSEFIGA

[12] = molecular target: T2, Fibroblast growth factor receptor (Homo sapiens, UniProt P22607+P11362+P22455+P21802); experiment: Inhibitory activity against FGFR; assay type: protein assay
[13] = molecular target: RAF proto-oncogene serine/threonine-protein kinase (Homo sapiens) (UniProt P04049); experiment: Inhibition of c-Raf at 10 uM
[14] = molecular target: T3, Receptor tyrosine-protein kinase erbB-2 (Homo sapiens, UniProt P04626); experiment: Inhibitory activity against HER2
T3 sequence (P04626 whole entry): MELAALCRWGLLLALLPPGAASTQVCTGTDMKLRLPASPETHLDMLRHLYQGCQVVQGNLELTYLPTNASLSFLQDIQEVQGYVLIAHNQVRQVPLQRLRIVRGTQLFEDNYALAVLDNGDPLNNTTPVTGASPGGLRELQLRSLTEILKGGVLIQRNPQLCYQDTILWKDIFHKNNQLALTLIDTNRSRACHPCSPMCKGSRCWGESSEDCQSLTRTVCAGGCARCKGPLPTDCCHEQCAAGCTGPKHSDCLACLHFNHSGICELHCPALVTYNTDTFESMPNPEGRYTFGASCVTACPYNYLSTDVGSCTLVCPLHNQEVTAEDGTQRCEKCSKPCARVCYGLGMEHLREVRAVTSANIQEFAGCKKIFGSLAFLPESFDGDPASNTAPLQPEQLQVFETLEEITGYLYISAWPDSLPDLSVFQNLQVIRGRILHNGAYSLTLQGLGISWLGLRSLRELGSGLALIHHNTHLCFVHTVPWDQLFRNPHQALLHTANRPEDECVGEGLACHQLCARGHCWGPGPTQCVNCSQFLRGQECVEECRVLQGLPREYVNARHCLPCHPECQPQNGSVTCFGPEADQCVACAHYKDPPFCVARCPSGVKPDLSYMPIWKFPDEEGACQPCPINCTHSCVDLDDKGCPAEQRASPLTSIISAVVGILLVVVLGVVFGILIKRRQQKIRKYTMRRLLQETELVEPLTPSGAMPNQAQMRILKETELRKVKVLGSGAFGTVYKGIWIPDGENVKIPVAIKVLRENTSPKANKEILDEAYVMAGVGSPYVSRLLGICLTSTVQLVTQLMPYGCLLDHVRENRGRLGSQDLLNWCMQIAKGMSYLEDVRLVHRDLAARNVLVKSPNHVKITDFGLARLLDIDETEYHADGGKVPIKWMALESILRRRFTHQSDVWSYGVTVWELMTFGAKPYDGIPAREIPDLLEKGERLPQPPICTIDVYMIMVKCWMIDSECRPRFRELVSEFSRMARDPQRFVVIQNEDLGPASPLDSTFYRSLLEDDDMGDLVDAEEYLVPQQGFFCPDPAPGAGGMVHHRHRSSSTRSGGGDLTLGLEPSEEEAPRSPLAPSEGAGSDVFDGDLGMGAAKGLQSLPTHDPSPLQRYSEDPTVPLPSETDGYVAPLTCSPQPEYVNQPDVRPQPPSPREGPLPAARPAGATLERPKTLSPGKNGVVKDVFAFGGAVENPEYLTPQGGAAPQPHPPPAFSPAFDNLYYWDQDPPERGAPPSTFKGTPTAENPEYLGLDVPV

[15] = molecular target: Hepatocyte growth factor receptor (Homo sapiens, UniProt P08581); experiment: Inhibitory activity against c-Met
[16] = molecular target: T1, Epidermal growth factor receptor; details: 10 uM
[17] = molecular target: Mast/stem cell growth factor receptor Kit (Homo sapiens) (UniProt P10721); experiment: Inhibition of c-Kit at 10 uM
[18] = molecular target: T2, Fibroblast growth factor receptor; experiment: Inhibition of FGFR at 10 uM; assay type: protein assay
[19] = molecular target: T3, Receptor tyrosine-protein kinase erbB-2; experiment: Inhibition of HER2 at 10 uM

Chain of Mitogen-activated protein kinase 14 (P47811 whole entry): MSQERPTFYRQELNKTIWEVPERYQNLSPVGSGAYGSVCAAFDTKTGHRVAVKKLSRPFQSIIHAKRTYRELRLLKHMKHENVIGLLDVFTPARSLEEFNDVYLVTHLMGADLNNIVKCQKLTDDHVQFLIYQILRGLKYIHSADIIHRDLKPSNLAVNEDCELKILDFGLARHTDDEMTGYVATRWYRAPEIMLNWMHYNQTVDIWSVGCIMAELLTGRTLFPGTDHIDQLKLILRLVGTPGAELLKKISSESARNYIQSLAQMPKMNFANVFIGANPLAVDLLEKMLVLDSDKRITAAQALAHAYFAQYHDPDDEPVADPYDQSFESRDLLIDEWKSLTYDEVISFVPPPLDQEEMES

| SMILES | IC50 [1] [nM] | inhibition in vivo at 20 mg/kg (Mus musculus) [%] | bioavailability [3] [%] | inhibition in vivo at 25 mg/kg (Rattus norvegicus [8]) [%] | further results |
| --- | --- | --- | --- | --- | --- |
| COc1ccc(C(=O)O)cc1-c1[nH]nc2nc(Nc3ccc(F)cc3F)ccc12 | 200 |  |  |  |  |
| COc1ccc(CCCN2CCN(C)CC2)cc1-c1[nH]nc2nc(Nc3ccc(F)cc3F)ncc12 | 14 | 73 |  |  |  |
| COc1ccc(C#CCN2CCN(C)CC2)cc1-c1[nH]nc2nc(Nc3ccc(F)cc3F)ncc12 | 0.9 | 96 |  |  |  |
| COc1ccc(C(=O)N2CCNCC2)cc1-c1[nH]nc2nc(Nc3ccc(F)cc3F)ccc12 | 280 | 3 |  |  |  |
| COc1ccc(C#CC(C)(C)N)cc1-c1[nH]nc2nc(Nc3ccc(F)cc3F)ccc12 | 20 | 98 | 95 | 49 | Cmax [2]: 52 nM; IC50 [4]: 100000 nM; inhibition [5]: 0%; inhibition [6]: 0%; AUC [7]: 422 ng·h/mL; inhibition in vivo at 10 mg/kg (Rattus norvegicus [9]): 85% |
| COc1ccc(CCC(C)(C)N)cc1-c1[nH]nc2nc(Nc3ccc(F)cc3F)ncc12 | 43 | 68 |  |  |  |
| COc1ccc(CCC(C)(C)N)cc1-c1[nH]nc2nc(Nc3ccc(F)cc3F)cnc12 | 29 | 0 |  |  |  |
| COc1ccc(CCC(C)(C)O)cc1-c1[nH]nc2nc(Nc3ccc(F)cc3F)ncc12 | 47 | 98 |  | 36 |  |
| COc1ccc(C(=O)NC2CCOCC2)cc1-c1[nH]nc2nc(Nc3ccc(F)cc3F)ccc12 | 0.7 | 97 | 22 | 28 | Cmax [2]: 6 nM; half-life [10]: 1.4 h |
| COc1ccc(C#CCN(C)C)cc1-c1[nH]nc2nc(Nc3ccc(F)cc3F)ncc12 | 0.6 | 96 |  |  |  |
| COc1ccc(CCC(C)(C)O)cc1-c1[nH]nc2nc(Nc3ccc(F)cc3F)cnc12 | 21 | 94 |  |  |  |
| COc1ccc(C#CC(C)(C)N)cc1-c1[nH]nc2nc(Nc3ccc(F)cc3F)cnc12 | 10 | 98 | 9 | 37 | half-life [10]: 2.6 h |
| COc1ccc(CNC2CCCC2)cc1-c1[nH]nc2nc(Nc3ccc(F)cc3F)ccc12 | 58 | 38 |  |  |  |
| COc1ccc(C#CC(C)(C)N)cc1-c1[nH]nc2nc(Nc3ccc(F)cc3F)ncc12 | 12 | 85 | 16 | 69 | IC50 [11]: 5200 nM; IC50 [4]: 8300 nM; IC50 [12]: 10000 nM; inhibition [13]: 0%; inhibition [5]: 0%; AUC [7]: 512 ng·h/mL; IC50 [14]: 5000 nM; IC50 [15]: 1500 nM; inhibition in vivo at 10 mg/kg (Rattus norvegicus [9]): 75% |
| COc1ccc(CCCN(C)C)cc1-c1[nH]nc2nc(Nc3ccc(F)cc3F)ncc12 | 11 | 93 |  |  |  |
| COc1ccc(CNC2CCOCC2)cc1-c1n[nH]c2nc(Nc3ccc(F)cc3F)ccc12 | 94 | 80 |  | 46 | inhibition in vivo at 10 mg/kg (Rattus norvegicus [9]): 10% |
| COc1ccc(CCC(C)(C)N)cc1-c1[nH]nc2nc(Nc3ccc(F)cc3F)ccc12 | 33 | 78 | 20 | 9 | Cmax [2]: 11 nM |
| COc1ccc(C#CC(C)(C)O)cc1-c1[nH]nc2nc(Nc3ccc(F)cc3F)ncc12 | 19 | 98 |  | 34 |  |
| COc1ccc(C#CC(C)(C)O)cc1-c1[nH]nc2nc(Nc3ccc(F)cc3F)cnc12 | 7 | 98 | 22 | 41 | Cmax [2]: 160 nM; inhibition [16]: 0%; inhibition [17]: 0%; IC50 [4]: > 100000 nM; inhibition [18]: -5%; inhibition [19]: 0%; inhibition in vivo at 10 mg/kg (Rattus norvegicus [9]): 57% |
| COc1ccc(C(=O)NC2CCCC2)cc1-c1[nH]nc2nc(Nc3ccc(F)cc3F)ccc12 | 5 | 97 | 26 | 34 | Cmax [2]: 6 nM; half-life [10]: 1.6 h |
